Source: PubChem (The Scripps Research Institute Molecular Screening Center)
LEDGF integ inh = blocks HIV-1 LEDGF/p75-dependent DNA integration. AID 743269. TR-FRET IN-LEDGF/p75 DNA integration, Eu/Cy5. 370,000 compounds, 0.64% hits. inhibition, % at 3.7 µM;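 active means inhibition above the screen-wide mean plus 3 SD, cut at about 13% in these data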;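 further: signal is the Cy5 over europium emission ratio at 671 and 618 nm; 0% = plate median of compound wells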
DAGLB inh = blocks human DAGLB lipase activity; 340,000 compounds, 0.059% hits; HEK293T DAGLB membrane lysate, EnzChek fluorogenic substrate; inhibition, % at 5.17 µM; in the data active means inhibition above about 34%;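 further: 0% = enzyme with vehicle and 100% = wells lacking enzyme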
rCAG RNA binder = molecules binding r(CAG) RNA repeats; inhibition, % at 3 µM; 370,000 compounds, 1.3% hits; AID 651821; r(CAG) RNA repeat, TO-PRO-1 dye displacement fluorescence;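 active means inhibition above the plate cutoff, the mean of all test compounds on that plate plus 3 SD, cut at about 35% in these data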;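 further: 0% = DMSO alone and 100% = 100 µM mitoxantrone as full dye displacement; higher means more dye released from RNA so lower well fluorescence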
PRMT1 FP inh = blocks human protein arginine methyltransferase 1; Q99873; recombinant PRMT1, activity-based probe fluorescence polarization; inhibition, % at 2.79 µM; 370,000 compounds, 1.3% hits; AID 652257;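 active means inhibition above about 21% made by adding two undisclosed values, limit read from the data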
ABHD4 inh = inhibitors of mouse ABHD4; Q8VD66; purified mABHD4, FP-Rh probe fluorescence polarization; inhibition, % at 8.92 µM; 370,000 compounds, 0.54% hits; AID 720543;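 active means inhibition exceeding the mean over every tested compound plus 3 SD, cut at about 30% in these data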;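 further: 0% = plate median of compound wells and 100% = S159A mutant with DMSO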
Target sequence (Q8VD66 whole entry, looked up): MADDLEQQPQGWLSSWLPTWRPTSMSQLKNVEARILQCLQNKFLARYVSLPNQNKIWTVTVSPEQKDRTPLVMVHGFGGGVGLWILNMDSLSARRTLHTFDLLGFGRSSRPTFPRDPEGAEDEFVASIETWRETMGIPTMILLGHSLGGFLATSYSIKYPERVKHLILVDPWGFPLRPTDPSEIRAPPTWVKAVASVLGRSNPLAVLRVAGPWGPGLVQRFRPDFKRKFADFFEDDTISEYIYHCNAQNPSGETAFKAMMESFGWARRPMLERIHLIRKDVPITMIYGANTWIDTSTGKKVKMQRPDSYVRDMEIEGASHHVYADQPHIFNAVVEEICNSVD
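Assay system: Wild-type mouse ABHD4 protein | Medium: HEPES pH 7.0 buffer, 150 mM NaCl, 0.01% Pluronic F-127 | Incubation: Enzyme–compound pre-incubation 45 min, then probe 60 min, both 25 °C | Technique: Fluorescence polarization with parallel and perpendicular emission, 525/598 nm | Evaluation: % inhibition of FP-Rh probe binding versus controls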
HTRA1 inhibitor = blocks human HTRA1 serine peptidase | recombinant HTRA1, FP-rhodamine activity-based probe, fluorescence polarization | inhibition, % at 5.96 µM | Q92743 | 340,000 compounds, 0.5% hits | AID 504803; in the data active means inhibition above about 36%;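 further: 0% = enzyme with DMSO and 100% = wells lacking enzyme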
* hit, by the source's call; / = no result shown. This is a sample that favours compounds with a hit; in the whole collection about 3.2% have one here.

SMILES	LEDGF integ inh	DAGLB inh	rCAG RNA binder	PRMT1 FP inh	ABHD4 inh	HTRA1 inhibitor
O=C(O)c1cccc(Cn2c(Cl)c(/C=N/NC(=O)c3ccc(O)cc3)sc2=O)c1	2	0	9	14	-14	-4
COc1ccc(C(=O)/C=C2\C(=O)Nc3ccc(Br)cc32)cc1	0	4	18	11	12	-49
COc1ccccc1-n1c(=S)[nH]c2c(sc(=S)n2-c2ccccc2C)c1=O	-5	-3	7	87*	1	-15
CN(C)S(=O)(=O)c1ccc(Cl)c(C(=O)Nc2nc3ccccc3[nH]2)c1	-2	-1	3	0	2	-2
CCC(C)N(C(=O)COc1ccc(-c2nnco2)cc1)C1CCS(=O)(=O)C1 (stereo unspecified)	1	2	-3	-7	-1	1
COc1ccc(/C=N/NC(=O)c2snnc2C)c(OC)c1OC	8	-3	0	-5	-1	3
COc1ccccc1CCn1cnc(-c2ccccc2)c1CC(C)C	3	/	-2	12	-12	/
CCCNC(=O)C(=O)N/N=C/c1cccs1	-2	-1	-1	-1	-2	-6
COc1cccc(NC(=O)N2C3CCCC2CC(NC(=O)C(C)(C)C)C3)c1 (stereo unspecified)	2	-1	-3	-1	5	13
CCCCCc1ccc(OCCC[n+]2ccccc2)c(CCCCC)c1	-1	7	7	-3	23	15
NC(=O)CSc1cn(Cc2ccccc2)c2ccccc12	-4	-2	-4	23*	3	3
Cc1ccc(NC(=O)c2nc(S(=O)(=O)Cc3ccccc3C)ncc2Cl)cc1C	3	4	13	35*	-8	-21
CCn1c(SCC(=O)N/N=C/C=C\c2ccco2)nc2ccccc21	3	4	13	21*	11	2
CC1(C)Cc2c(c(-c3ccco3)nc3sc4c(NCC5CCCO5)ncnc4c23)CO1 (stereo unspecified)	1	-1	23	23*	-1	-13
O=c1[nH]c(=O)c2[nH]c(=S)[nH]c2[nH]1	-1	1	6	80*	15	11
Cc1ccc(C)c(C(C)NC(=O)c2ccccc2Br)c1 (stereo unspecified)	-3	-4	-4	4	-1	-5
S=c1nc(-c2sccc2OCc2ccc(Cl)cc2Cl)[nH][nH]1	-3	0	21	25*	3	3
N#CC1=C(N)SC(N)=C(C#N)C1c1ccnc2ccccc12	0	-4	13	43*	4	-4
COc1ccc(CCN(C)C(=O)CSc2nnc(-c3ccco3)o2)cc1OC	-1	0	-4	0	4	5
CSCC[C@H](NC(=O)[C@H](Cc1ccccc1)n1c(=O)[nH]c2ccccc2c1=O)C(=O)NCC1CCC(C(=O)O)CC1 (stereo partly specified)	-3	1	9	3	3	6
Cc1ccc(C(=O)N/C(=C/c2cccs2)C(=O)NCCCn2ccnc2)cc1	-1	0	-2	-3	-2	3
CCOC(=O)N1CCN(C(=O)C2CCN(C(=O)c3ccccc3C)CC2)CC1	-1	1	21	91*	-22	-49
CC(C)Oc1ccc(CCNC(=O)C2CCC(=O)N(Cc3cccc(F)c3)C2)cc1 (stereo unspecified)	2	0	-9	5	-6	6
O=c1cc(-c2ccc(O)c(O)c2)oc2cc(O[C@@H]3O[C@H](CO)[C@@H](O)[C@H](O)[C@H]3O)cc(O)c12	/	-1	/	/	/	60*
O=C(O)CCc1ccc(-c2ccccc2)n1CC(=O)O	6	3	7	23*	-2	-8
SMILES	LEDGF integ inh	DAGLB inh	rCAG RNA binder	PRMT1 FP inh	ABHD4 inh	HTRA1 inhibitor
O=[N+]([O-])c1ccc(C2CC(c3ccccc3)=Nc3ccccc3S2)cc1 (stereo unspecified)	-1	-3	5	79*	4	-10
CCOC(=O)C1CCN(C2CC(=O)N(c3cccc(Cl)c3)C2=O)CC1 (stereo unspecified)	1	2	-3	22*	4	-3
CC(=O)Oc1cccc2c1C(=O)C1CC=CC(OC(C)=O)C1C2=O (stereo unspecified)	0	0	4	56*	2	15
CC1CC(C)CN(CCCNC(=O)CC2Oc3ccccc3NC2=O)C1 (stereo unspecified)	-5	2	3	3	-1	-1
O=C(CCCc1nc2ccccc2s1)N1CCN(c2ccccc2)CC1	1	0	3	23*	1	-1
CC(=O)Nc1ccc(SCc2c(C)noc2C)cc1	-3	3	-4	21*	-4	-2
COc1ccccc1-n1c(=S)[nH]c2c(sc(=S)n2-c2ccccc2)c1=O	7	-1	4	83*	-5	-5
CCOC(=O)c1sc2cc([N+](=O)[O-])cc(SCC(=O)OC)c2c1N	-2	15	21	23*	27	-3
CCN(CC(=O)Nc1ccccc1C(=O)OC)S(=O)(=O)c1ccccc1	1	0	-4	2	-2	-3
O=C(CN(Cc1ccco1)C(=O)CCC(=O)Nc1nccs1)NCc1ccccc1	2	-4	-2	-1	1	3
C[C@@H](CO)NC(=O)[C@H]1O[C@@H](n2ccc(=O)[nH]c2=O)[C@H](O)[C@@H]1O	-2	/	4	2	6	/
CCc1nc2c(OCC3COc4ccccc4O3)cccn2c1N(C)C(=O)c1ccc(OC)cc1 (stereo unspecified)	0	/	8	1	7	/
COC(=O)c1cccc(NC(=O)c2ccc[n+]([O-])c2)c1	9	-2	0	-5	-2	5
CCOc1cc(C(=O)N2CCN=C2SC)cc(OCC)c1OCC	2	3	-10	24*	6	-3
CC(=O)N1CC[n+]2c(-c3ccc(Cl)cc3)csc21	-2	-7	6	78*	7	-3
CSCc1c(C(=O)OCC(=O)c2ccc[nH]2)oc2ccccc12	19*	-1	14	8	20	-1
COc1ccc(CNC(=O)CSc2cc(=O)n(C)c3ccccc23)cc1	-1	1	-1	1	1	0
O=C(Nc1nc(=O)c2ccccc2s1)c1ccccc1	-3	3	3	75*	13	-3
Cn1c(SCC(=O)c2ccc3c(c2)OCO3)nnc1C1COc2ccccc2O1 (stereo unspecified)	-1	-1	7	22*	-9	7
O=C(NCC(=O)N(c1cccc(F)c1)C(C(=O)NC1CCCC1)c1cccnc1)c1ccco1 (stereo unspecified)	-5	-5	-1	5	-5	5
O=C(NCCNC(=O)c1ccccn1)c1ccc(Cl)cc1	5	2	-2	0	-1	3
